EC50 and IC50 data for 19 compounds are collected here from ChEMBL document CHEMBL1122430, “Nucleosides. 123. Synthesis of antiviral nucleosides: 5-substituted 1-(2-deoxy-2-halogeno-beta-D-arabinofuranosyl)cytosines and -uracils. Some structure-activity relationships” (1983).

What all share (type): functional
The subject of test [1] is Human alphaherpesvirus 2. Put plainly: Antiherpetic activity against HSV-2. The note with it: read-out: ED50 (the source's name). In outline:
(§1)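 Plaque-reduction assay on Vero cell monolayers infected with HSV-1 or HSV-2 (strain G). ED50 is the dose that cuts plaque number by 50%.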

The test system of test [2] is Human alphaherpesvirus 1. Put plainly: Antiherpetic activity against HSV-1. As to conditions: read-out: ED50 (the source's name). In outline:
as §1

The test system of test [3] is Lymphocytic cell line. Put plainly: Inhibition of growth of normal human lymphocytic cells. The note with it: read-out: ID50 (the source's name).
[4] abbreviates: Homo sapiens, Lymphocytic cell line.

Take `Cc1cn([C@@H]2O[C@H](CO)[C@@H](O)[C@@H]2F)c(=O)nc1N`: the EC50 in test [1] (Human alphaherpesvirus 2) is 0.8 µM; in test [2] (Human alphaherpesvirus 1) it was 0.64 µM. The IC50 in test [3] (setting [4]) worked out at 0.8 µM.

Turning to `O=c1[nH]c(=O)n([C@@H]2O[C@H](CO)[C@@H](O)[C@H]2F)cc1I`, the EC50 in test [1] (Human alphaherpesvirus 2) turned out to be 0.055 µM; in test [2] (Human alphaherpesvirus 1), 0.025 µM. Moreover, in test [3] (setting [4]), the IC50 amounted to 3.3 µM.

In the case of `O=c1ccn([C@@H]2O[C@H](CO)[C@@H](O)[C@H]2F)c(=O)[nH]1`, the EC50 in test [1] (Human alphaherpesvirus 2) is 6 µM; in test [2] (Human alphaherpesvirus 1) it was 0.8 µM. Further, the IC50 in test [3] (setting [4]) is more than 100 µM.

Take `O=c1[nH]c(=O)n([C@H]2O[C@@H](CO)[C@H](O)[C@H]2F)cc1Br`: the EC50 worked out at 0.07 µM in test [1] (Human alphaherpesvirus 2) and 0.11 µM in test [2] (Human alphaherpesvirus 1). Moreover, the IC50 in test [3] (setting [4]) was determined as 0.9 µM.

With `Nc1nc(=O)n([C@H]2O[C@@H](CO)[C@H](O)[C@H]2F)cc1Br`, the EC50 was 0.02 µM in test [1] (Human alphaherpesvirus 2) and 0.19 µM in test [2] (Human alphaherpesvirus 1). For the same compound, in test [3] (setting [4]), the IC50 amounted to 5 µM.

On to `Nc1nc(=O)n([C@@H]2O[C@H](CO)[C@@H](O)[C@@H]2Cl)cc1Br`, for which the EC50 in test [1] (Human alphaherpesvirus 2) and in test [2] (Human alphaherpesvirus 1) was more than 100 µM in each case. Besides, in test [3] (setting [4]), the IC50 was more than 100 µM.

In the case of `Nc1nc(=O)n([C@@H]2O[C@H](CO)[C@@H](O)[C@@H]2Cl)cc1I`, the EC50 in test [1] (Human alphaherpesvirus 2) came to 0.09 µM; in test [2] (Human alphaherpesvirus 1), 3.4 µM. In test [3] (setting [4]), the IC50 was determined as 3.5 µM.

Take `Cc1cn([C@@H]2O[C@H](CO)[C@@H](O)[C@@H]2Cl)c(=O)nc1N`: the EC50 in test [1] (Human alphaherpesvirus 2) is 0.22 µM; in test [2] (Human alphaherpesvirus 1), more than 100 µM. For the same compound, the IC50 in test [3] (setting [4]) stood at 20 µM.

In the case of `Cc1cn([C@@H]2O[C@H](CO)[C@@H](O)[C@@H]2Br)c(=O)[nH]c1=O`, the EC50 in test [1] (Human alphaherpesvirus 2) and in test [2] (Human alphaherpesvirus 1) was more than 100 µM in each case. For the same compound, in test [3] (setting [4]), the IC50 was 8 µM.

Regarding `Cc1cn([C@@H]2O[C@H](CO)[C@@H](O)[C@@H]2Cl)c(=O)[nH]c1=O`, the EC50 in test [1] (Human alphaherpesvirus 2) and in test [2] (Human alphaherpesvirus 1) was more than 100 µM throughout. Also, the IC50 in test [3] (setting [4]) is more than 100 µM.

As to `Nc1ccn([C@@H]2O[C@H](CO)[C@@H](O)[C@@H]2Cl)c(=O)n1`, the EC50 in test [1] (Human alphaherpesvirus 2) worked out at 3.8 µM; in test [2] (Human alphaherpesvirus 1), 0.11 µM. The IC50 in test [3] (setting [4]) stood at 0.006 µM.

Regarding `Nc1ccn([C@@H]2O[C@H](CO)[C@@H](O)[C@@H]2Br)c(=O)n1`, the EC50 amounted to 4.4 µM in test [1] (Human alphaherpesvirus 2) and 3.2 µM in test [2] (Human alphaherpesvirus 1). Also, the IC50 in test [3] (setting [4]) was found to be 0.2 µM.

As for `Nc1nc(=O)n([C@@H]2O[C@H](CO)[C@@H](O)[C@@H]2Br)cc1I`, the results for the EC50 in test [1] (Human alphaherpesvirus 2) and in test [2] (Human alphaherpesvirus 1) were 2.2 µM and 9.5 µM, respectively. Moreover, in test [3] (setting [4]), the IC50 is 0.2 µM.

As for `Cc1cn([C@@H]2O[C@H](CO)[C@@H](O)[C@@H]2Br)c(=O)nc1N`, the EC50 in test [1] (Human alphaherpesvirus 2) was 26.2 µM; in test [2] (Human alphaherpesvirus 1), more than 100 µM. Besides, in test [3] (setting [4]), the IC50 turned out to be 34 µM.

Consider `Nc1nc(=O)n([C@@H]2O[C@H](CO)[C@@H](O)[C@@H]2Br)cc1Br`, for which the EC50 in test [1] (Human alphaherpesvirus 2) and in test [2] (Human alphaherpesvirus 1) was more than 100 µM each time. Also, the IC50 in test [3] (setting [4]) amounted to 4.5 µM.

On to `Nc1ccn([C@@H]2O[C@H](CO)[C@@H](O)[C@@H]2F)c(=O)n1`, for which the EC50 was determined as 0.3 µM in test [1] (Human alphaherpesvirus 2) and 0.12 µM in test [2] (Human alphaherpesvirus 1). The IC50 in test [3] (setting [4]) came to 0.6 µM.

For the compound `Nc1nc(=O)n([C@@H]2O[C@H](CO)[C@@H](O)[C@H]2F)cc1I` (stereo in doubt; 3A), the EC50 in test [1] and in test [2] was 0.01 µM each time. In addition, in test [3], the IC50 came out at 8.6 µM.

As for `Nc1nc(=O)n([C@@H]2O[C@H](CO)[C@@H](O)[C@H]2F)cc1I` (stereo in doubt; 9), the EC50 in test [1] was 27.4 µM; in test [2], 17.9 µM. In addition, in test [3], the IC50 worked out at 1.9 µM.

In the case of `Cc1cn([C@@H]2O[C@H](CO)[C@@H](O)[C@@H]2F)c(=O)[nH]c1=O` [5-METHYL-2'-FLUOROARAURACIL], the EC50 in test [1] (Human alphaherpesvirus 2) and in test [2] (Human alphaherpesvirus 1) was 0.013 µM in each case. In addition, the IC50 in test [3] (setting [4]) worked out at 1 µM.
